Measured values gathered from unrelated publications.
Protocols differ between the studies behind these lines.
DRD3: D(3) dopamine receptor (DRD3, Homo sapiens, UniProt P35462)
CA12: Carbonic anhydrase 12 (CA12, Homo sapiens, UniProt O43570)
USP51: Ubiquitin carboxyl-terminal hydrolase 51 (USP51, Homo sapiens, UniProt Q70EK9)
SLC6A3: Sodium-dependent dopamine transporter (SLC6A3, Homo sapiens, UniProt Q01959)

O=C(c1ccccc1Cl)N1CCN(CCNc2cc(=O)oc3ccccc23)CC1 — inhibition (DRD3; enzyme activity; inhibitor; 10 µM): -5.2%
CCOC(=O)C1CSc2[nH]c(=O)sc2C1c1cn(-c2ccccc2)nc1-c1ccc(OC)cc1 (stereo not shown) — inhibition (CA12; enzyme activity; inhibitor; absorbance; 1 µM): 58.2%
Cc1ccc(C(C)C)c(OCC(O)CN2CCN(c3ccccc3F)CC2)c1 (stereo not shown) — inhibition (DRD3; enzyme activity; inhibitor; 10 µM): 20.4%
COc1ccccc1O — inhibition (USP51; enzyme activity; inhibitor; 5 µM): 0%
C=CCn1c(SCC(=O)NC2=NN(c3ccccc3)C(=O)C2)nnc1-c1cccs1 — inhibition (DRD3; enzyme activity; inhibitor; 10 µM): -4.7%
CCOC(=O)C1CSc2[nH]c(=O)sc2C1c1cn(-c2ccccc2)nc1-c1ccc(C)cc1 (stereo not shown) — inhibition (CA12; enzyme activity; inhibitor; absorbance; 10 nM): 11.9%
O=C(CN1CCN(c2ccc(F)cc2)CC1)Nc1cc(Cl)cc(Cl)c1 — inhibition (DRD3; enzyme activity; inhibitor; 10 µM): -6.1%
CCOC(=O)C1CSc2[nH]c(=O)sc2C1c1cn(-c2ccccc2)nc1-c1ccc(Br)cc1 (stereo not shown) — inhibition (CA12; enzyme activity; inhibitor; absorbance; 10 µM): 81%
Clc1ccc(C(c2ccc(Cl)cc2)c2nnnn2CCCCN2CCN(CCCc3ccccc3)CC2)cc1 — inhibition (SLC6A3; transporter uptake; inhibitor; HEK293; 1 µM): 72.7%
O=C(/C=C/C=C/c1ccc2c(c1)OCO2)N1CCCCC1 — inhibition (USP51; enzyme activity; inhibitor; 5 µM): 31%
N#CC1CSc2[nH]c(=O)sc2C1c1cn(-c2ccccc2)nc1-c1ccc(Br)cc1 (stereo not shown) — inhibition (CA12; enzyme activity; inhibitor; absorbance; 0.1 µM): 40.6%
COc1ccccc1N1CCN(CCCCN2C(=O)C3CCCCN3C2=O)CC1 (stereo not shown) — inhibition (DRD3; enzyme activity; inhibitor; 10 µM): 47.5%
Nc1cc[nH]c(=O)n1 — inhibition (USP51; enzyme activity; inhibitor; 5 µM): 27%
Fc1ccc(C(c2ccc(F)cc2)c2nnnn2CCCCN2CCC(CCCc3ccccc3)CC2)cc1 — inhibition (SLC6A3; transporter uptake; inhibitor; HEK293; 1 µM): 53.4%
CC(C)Oc1ccc2c(=O)c(-c3ccccc3)coc2c1 — inhibition (USP51; enzyme activity; inhibitor; 5 µM): 43%
Clc1ccc(C(c2ccccc2)c2nnnn2CCCCN2CCN(CC=Cc3ccccc3)CC2)cc1 (stereo not shown) — inhibition (SLC6A3; transporter uptake; inhibitor; HEK293; 1 µM): 82.2%
O=C(c1ccc(Cl)cc1)N(Cc1ccccc1)C1CCCCC1 — inhibition (Peroxisome proliferator-activated receptor gamma (PPARG, Homo sapiens, UniProt P37231); cell-free assay; 10 µM): 14.6%
COc1cc(OC)c(OC)cc1CN1CCN(Cc2c[nH]c3ccccc23)CC1 — inhibition (DRD3; enzyme activity; inhibitor; 10 µM): 8.6%
CCCCC/C=C\C/C=C\CCCCCCCC(=O)O — inhibition (USP51; enzyme activity; inhibitor; 5 µM): 100%
Clc1ccc(CC2CCN(CCCCn3nnnc3C(c3ccccc3)c3ccccc3)CC2)cc1Cl — inhibition (SLC6A3; transporter uptake; inhibitor; HEK293; 1 µM): 67.7%
OC[C@H]1NC[C@H](O)[C@@H](O)[C@@H]1O — inhibition (USP51; enzyme activity; inhibitor; 5 µM): 0%
CN(C)C1CCN(CC#Cc2nn(C3CCCC3)c3nc(NCc4ccccc4)ncc23)C1 (stereo not shown) — inhibition (Calcium/calmodulin-dependent protein kinase type IV (CAMK4, Homo sapiens, UniProt Q16566); enzyme activity; inhibitor; FRET; 10 µM): 23%
